PGC1a acetyl inh: modulators of PGC1a acetylation; U2OS PGC1a acetylation, AlphaScreen anti-acetyl-lysine; with virally co-expressed GCN5 acetyltransferase; inhibition, % at 15.6 µM; 350,000 compounds, 0.17% hits; AID 651687;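 active = every replicate shows inhibition of at least 40%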
S100A4 inh HTS: S100A4-myosin IIA interaction inhibition; inhibition, % at 10.7 µM; 360,000 compounds, 0.14% hits; S100A4/TAMRA-MyoIIA peptide fluorescence polarization; AID 652163;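 active = mean inhibition of at least 70% across replicates, with every replicate also reaching that level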
Target sequence (P26447 whole entry, looked up): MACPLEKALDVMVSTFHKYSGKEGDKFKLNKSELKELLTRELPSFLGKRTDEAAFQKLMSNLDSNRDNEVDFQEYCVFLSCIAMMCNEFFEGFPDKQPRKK
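Assay system: human S100A4 monomer with TAMRA-labelled myosin IIA peptide / Buffer or medium: Calcium-containing HEPES buffer, pH 7.2 / Reagent: TAMRA-labelled myosin IIA heavy-chain peptide probe, 5 nM / Compound: one dose per compound / Timing: polarization read 5 min after assay mix addition, stable 5–60 min / Benchmarks: neutral control DMSO, positive control TFP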
SIRT5 block: blocks human SIRT5 desuccinylation of peptide | Q9NXA8 | Purified SirT5, succinyl-peptide AMC, trypsin-coupled fluorescence | inhibition, % at 15 µM | 330,000 compounds, 1.1% hits | AID 652115; in the data active = inhibition above about 15%
Target sequence (Q9NXA8 whole entry, looked up): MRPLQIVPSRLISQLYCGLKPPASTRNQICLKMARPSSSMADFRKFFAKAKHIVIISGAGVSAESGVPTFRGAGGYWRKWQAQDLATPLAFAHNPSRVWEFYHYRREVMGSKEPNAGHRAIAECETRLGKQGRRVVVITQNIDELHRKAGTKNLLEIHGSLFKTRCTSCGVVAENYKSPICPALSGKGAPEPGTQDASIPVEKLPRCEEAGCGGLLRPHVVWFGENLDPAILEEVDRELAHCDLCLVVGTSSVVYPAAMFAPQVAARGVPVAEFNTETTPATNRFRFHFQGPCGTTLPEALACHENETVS
rRNA inh HTS: selective bacterial rRNA inhibition in E. coli; E. coli WT GFP vs humanized-ribosome RFP mutants, fluorescence, 24 h; stronger effect = lower value; DMSO median 0, no signal -100; GFP signal change (wild-type ribosome), % (concentration not given with the values); 350,000 compounds, 1.6% hits; AID 720706;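 active = significant combined selectivity score with lowered wild-type GFP, culture density cut under 30%, mutant RFP and density less affected; inactive = any of these conditions unmet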
C2C12 statin: suppressors of simvastatin-induced myotoxicity in C2C12 myotubes | AID 602340 | 330,000 compounds, 0.78% hits | rescue of ATP level, % at 7.49 µM | ATP luminescence, 48 h; scaled: DMSO 0, geranylgeraniol control 100;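 active = mean ATP rescue above about 67%, or every replicate alone reaching that limit, limit read from the data, passing the limit was not always enough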;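 note: myotubes were challenged with 10 µM simvastatin during compound exposure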
Cneo AK release: causes C. neoformans cell lysis. lysis activity, % at 15 µM. AID 651654. adenylate kinase release luminescence, 4 h; normalised: neutral wells 0, clomiphene wells 100. 360,000 compounds, 0.2% hits;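 active = mean lysis activity across replicates of at least 80%, whatever share of replicates individually reach that level; inactive = mean lysis activity below 80%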
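Signal: Adenylate kinase release luminescence | Assay system: Log-phase Cryptococcus neoformans yeast cells | Input: Cells at 5 × 10^6 per mL | Buffer or medium: Fresh YPD growth medium | Compound: Single dose | Schedule: Static 4 h at 37 °C with compound, 1 h detection | Controls: Clomiphene | Read-out: Luminescence rise reflecting yeast cell lysis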
Large screens that a line does not name were inactive; ! = not active in a repeat. An excerpt weighted towards active compounds, which were near 3% of everything screened.

CCCCCOc1ccc(C(=O)NCCC(=O)NCCCC(=O)OCC)cc1	rRNA inh HTS -25 (no result: C2C12 statin, Cneo AK release)
CO[C@@H]1CN(C)C(=O)c2ccc(NC(=O)Nc3ccccc3)cc2OC[C@@H](C)N(C(C)=O)C[C@H]1C	SIRT5 block 22 (no result: C2C12 statin, Cneo AK release)
O=C(NNc1nc(N2CCOCC2)nc(N2CCOCC2)n1)Nc1ccc(Cl)cc1	SIRT5 block 15.1 (no result: PGC1a acetyl inh, C2C12 statin, Cneo AK release)
Cc1cc(-c2cc(C)c(N)cc2C)c(C)cc1N	SIRT5 block 19
CN(CC(=O)Nc1ccccc1C(F)(F)F)Cc1c(O)ccc2ccccc12	rRNA inh HTS -27
Cc1ccc(-c2cnc3c(c2)C(=O)N([C@@H](C)CO)C[C@@H](C)[C@@H](CN(C)C)O3)cc1	none
O=c1cc(CSc2nc(NCc3ccccc3)c3ccccc3n2)nc2ccc(Cl)cn12	rRNA inh HTS -31.8 (no result: C2C12 statin)
COCCCNc1nc2c([nH]1)c(=O)[nH]c(=O)n2C	C2C12 statin 132.7 (no result: SIRT5 block, rRNA inh HTS)
C[C@H]1CN([C@@H](C)CO)C(=O)Cc2cc(NC(=O)C3CCCCC3)ccc2O[C@H]1CN(C)Cc1ccc(Cl)c(Cl)c1	none
O=C(NN=Cc1ccc2c(c1)OCO2)NN=Cc1ccc2c(c1)OCO2	rRNA inh HTS -21.4
Cc1ccc(C2CC(=O)C=C(NCc3ccccc3)C2)cc1 (stereo not drawn)	rRNA inh HTS -32 (no result: C2C12 statin)
CC(=O)Nc1ccc(S(=O)(=O)Nc2ccc(-n3cnnn3)cc2)cc1	SIRT5 block 23
CC(=O)Nc1ccc2c(c1)C(=O)N(C)[C@H]1CC[C@@H](CC(=O)Nc3cn(C)nc3C)O[C@@H]1CO2	none
C[C@@H]1CN([C@@H](C)CO)C(=O)c2cc(NC(=O)CCCN(C)C)ccc2O[C@@H]1CN(C)C(=O)Nc1ccc2c(c1)OCO2	none (no result: C2C12 statin, Cneo AK release)
CC(C)[C@@H]1C(=O)N[C@H](c2ccc3c(c2)OCO3)CC=CC[C@H](C)Oc2ccccc2C(=O)N1C (mixture of isomers)	none (no result: PGC1a acetyl inh, S100A4 inh HTS, SIRT5 block, C2C12 statin, Cneo AK release)
Cc1cccn2c(=O)c3cc(C(=O)NCC4CCCO4)c(=N)n(C4CCCC4)c3nc12 (stereo not drawn)	SIRT5 block 81
CN1C(=O)c2cc(NC(=O)c3ccc(F)cc3)ccc2OC[C@@H]2O[C@@H](CC(=O)NCC3CCCCC3)CC[C@H]21	none
CC(C)C#Cc1ccc2c(c1)O[C@@H](CN(C)S(=O)(=O)c1cn(C)cn1)[C@H](C)CN([C@H](C)CO)S2(=O)=O	none
CCS(=O)(=O)c1ccc(O)c(NC(=O)COc2ccc(Br)cc2)c1	PGC1a acetyl inh 97 (no result: Cneo AK release)
Cc1ccsc1C(=O)C1CCCN(Cc2cn(C)nc2-c2ccccc2)C1 (stereo not drawn)	none (no result: PGC1a acetyl inh, C2C12 statin, Cneo AK release)
Cc1onc(-c2ccccc2)c1C(=O)c1c[nH]c(C(=O)NCc2ccccn2)c1	SIRT5 block 19
CC[C@@H]1CC=CC[C@H](C)Oc2ccccc2C(=O)N(C)[C@@H](C(C)C)C(=O)N1 (mixture of isomers)	none (no result: PGC1a acetyl inh, S100A4 inh HTS, SIRT5 block, C2C12 statin, Cneo AK release)
CN1CCC(=NNC(=O)COc2ccc(Cl)cc2)CC1	SIRT5 block 21 (no result: Cneo AK release)
COc1cc(Nc2ncc3c(n2)CCN(C(=O)Nc2ccc(C(C)C)cc2)C3)cc(OC)c1OC	SIRT5 block 18 (no result: PGC1a acetyl inh)
CC(OC(=O)c1ccc(NC(=O)CC#N)cc1)C(=O)NC(c1ccccc1)c1ccccc1 (stereo not drawn)	SIRT5 block 16
c1ccc(CSc2ncnc3c2oc2ccccc23)cc1	none (no result: S100A4 inh HTS, SIRT5 block, rRNA inh HTS, C2C12 statin)
CCN(CC)S(=O)(=O)c1ccc(O)c(NC(=O)COc2ccc(S(=O)(=O)N3CCOCC3)cc2)c1	none (no result: PGC1a acetyl inh)
O=C(Cn1cnc2c(NCc3ccccc3)ncnc21)NCc1ccc2c(c1)OCO2	SIRT5 block 26.7
CN1C(=O)c2ccc(N(C)C)cc2C1=O	C2C12 statin 109 (no result: S100A4 inh HTS, SIRT5 block, rRNA inh HTS)
